Measurements reported in publication PMC7816766 (Journal of Medicinal Chemistry, 2020).
“Also recorded” adds a separate entry of the source.

Legend:
[1] = cited from earlier work
[2] = test system: MDA-MB-231 or MDA-MB-468 cells; assay: Cell viability/growth of breast cancer cells harboring active STAT3; type: cell-based, human; conditions: for activity against breast cancer cells: up to 10 μM; for viability, anchorage-dependent and independent growth, and colony formation: at 1 μM or less
[3] = target: STAT3 (Mus musculus, UniProt P42227); type: biochemical; conditions: for direct effect on STAT3 activity in the DNA-binding assay/EMSA: up to 10 μM
[4] = target: T1, STAT1:STAT1 homodimers (Mus musculus, UniProt P42225); type: biochemical; conditions: 10 µM, MGFe probe (Fig. S6)
T1 sequence (P42225 2-749 limits assumed): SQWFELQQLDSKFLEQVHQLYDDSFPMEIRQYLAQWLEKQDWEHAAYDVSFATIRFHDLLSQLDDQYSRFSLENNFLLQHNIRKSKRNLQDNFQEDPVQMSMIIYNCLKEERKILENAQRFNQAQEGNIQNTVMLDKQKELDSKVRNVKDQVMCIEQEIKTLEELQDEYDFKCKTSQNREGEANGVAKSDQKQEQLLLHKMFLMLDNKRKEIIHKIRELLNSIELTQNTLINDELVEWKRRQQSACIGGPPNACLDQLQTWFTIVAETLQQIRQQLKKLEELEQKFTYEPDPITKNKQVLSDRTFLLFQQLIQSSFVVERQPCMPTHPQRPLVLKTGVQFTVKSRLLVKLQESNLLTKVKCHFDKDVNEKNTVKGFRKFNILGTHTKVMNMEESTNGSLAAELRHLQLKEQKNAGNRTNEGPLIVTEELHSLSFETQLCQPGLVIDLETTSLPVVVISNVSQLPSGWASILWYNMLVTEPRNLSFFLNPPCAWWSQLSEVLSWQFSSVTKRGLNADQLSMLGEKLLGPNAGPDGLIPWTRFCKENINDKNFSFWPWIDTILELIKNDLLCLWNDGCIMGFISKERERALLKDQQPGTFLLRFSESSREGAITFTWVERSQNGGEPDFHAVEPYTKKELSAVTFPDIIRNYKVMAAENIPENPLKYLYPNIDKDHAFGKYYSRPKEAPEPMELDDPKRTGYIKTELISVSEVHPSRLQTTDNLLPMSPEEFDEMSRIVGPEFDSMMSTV

[5] = test system: STAT5:STAT5 homodimers; type: biochemical; conditions: 10 µM, MGFe probe (Fig. S6)
[6] = test system: MDA-MB-231 cells; assay: CyQuant cell viability assay, MDA-MB-231; type: cell-based; conditions: Homo sapiens, MDA-MB-231, 72 h, read-out: Cell viability EC50 MDA-MB-231
[7] = test system: MCF-10A cells; assay: CyQuant cell viability assay, MCF-10A; type: cell-based; conditions: Homo sapiens, 72 h, read-out: Cell viability EC50 MCF-10A
Outline: (§1)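 Cells in 96-well plates were treated with test compound over a range of concentrations for 72 h, then assayed with CyQuant. Viability was normalised to control as % and plotted against concentration to derive EC50. Media: MCF-10A in DMEM/F12 with 5% horse serum, EGF, insulin and hydrocortisone; other lines in DMEM with 10% heat-inactivated FBS.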

[8] = test system: MDA-MB-468 cells; assay: CyQuant cell viability assay, MDA-MB-468; type: cell-based; conditions: Homo sapiens, MDA-MB-468, 72 h, read-out: Cell viability EC50 MDA-MB-468
Outline: as §1

[9] = test system: MDA-MB-231 cells; assay: Clonogenic; type: cell-based, human; conditions: treated once
Outline: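 Cells were seeded as single-cell cultures at 250 cells per well. They were treated once the next day with test compound at 0–1 μM and cultured until large colonies were visible. Colonies were stained with crystal violet for 4 h and photographed. Data came from three independent determinations.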

[10] = test system: MCF-7 cells; assay: Cell growth by trypan blue exclusion/phase-contrast microscopy, MCF-7; type: cell-based, human; conditions: 2 μM
Outline: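 Cells cultured in 6-well plates and treated once with 2 μM test compound. Every 24 h (up to 96 h), cells were harvested and viable cells counted by trypan blue exclusion under phase-contrast microscopy. Counts were plotted against treatment duration. Cells were grown in DMEM with 10% heat-inactivated FBS.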

[11] = test system: pY705STAT3; assay: Immunoblotting for pY705STAT3 in treated breast cancer cells; type: cell-based, human; conditions: 1–5 μM, 0–24 h (BBI-608 0.5–5 μM, 2–3 h)
Outline: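 Controls received 0.05% DMSO. Equal-protein RIPA whole-cell lysates were immunoblotted for pY705STAT3, STAT3 and tubulin. Results came from two to three independent determinations.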

[12] = test system: MDA-MB-231 cells; assay: Cell growth by trypan blue exclusion/phase-contrast microscopy, MDA-MB-231; type: cell-based, human; conditions: 2 μM
[13] = test system: STAT3 DNA-binding activity in MDA-MB-468 cells; assay: Constitutive STAT3 DNA-binding activity in treated breast cancer cells; type: cell-based, human; conditions: for earliest time of inhibition of STAT3 DNA-binding activity in cells: MDA-MB-468; for constitutive STAT3 DNA-binding activity in cells: cells treated with 1–5 μM (BBI-608 0.5–5 μM, 2–3 h)
Outline: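 MDA-MB-468 cells were treated with 5 μM test compound for 1–3 h; controls received 0.05% DMSO. Nuclear extracts of equal total protein were incubated with 33P-labelled hSIE probe (c-fos m67 variant) for 30 min at 30 °C. STAT3:DNA complexes were then resolved by EMSA. Results came from two to three independent determinations.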

[14] = test system: MCF-7 cells; assay: CyQuant cell viability assay, MCF-7; type: cell-based, human
Outline: as §1

STAT3, sequence (P42227 2-770 limits assumed): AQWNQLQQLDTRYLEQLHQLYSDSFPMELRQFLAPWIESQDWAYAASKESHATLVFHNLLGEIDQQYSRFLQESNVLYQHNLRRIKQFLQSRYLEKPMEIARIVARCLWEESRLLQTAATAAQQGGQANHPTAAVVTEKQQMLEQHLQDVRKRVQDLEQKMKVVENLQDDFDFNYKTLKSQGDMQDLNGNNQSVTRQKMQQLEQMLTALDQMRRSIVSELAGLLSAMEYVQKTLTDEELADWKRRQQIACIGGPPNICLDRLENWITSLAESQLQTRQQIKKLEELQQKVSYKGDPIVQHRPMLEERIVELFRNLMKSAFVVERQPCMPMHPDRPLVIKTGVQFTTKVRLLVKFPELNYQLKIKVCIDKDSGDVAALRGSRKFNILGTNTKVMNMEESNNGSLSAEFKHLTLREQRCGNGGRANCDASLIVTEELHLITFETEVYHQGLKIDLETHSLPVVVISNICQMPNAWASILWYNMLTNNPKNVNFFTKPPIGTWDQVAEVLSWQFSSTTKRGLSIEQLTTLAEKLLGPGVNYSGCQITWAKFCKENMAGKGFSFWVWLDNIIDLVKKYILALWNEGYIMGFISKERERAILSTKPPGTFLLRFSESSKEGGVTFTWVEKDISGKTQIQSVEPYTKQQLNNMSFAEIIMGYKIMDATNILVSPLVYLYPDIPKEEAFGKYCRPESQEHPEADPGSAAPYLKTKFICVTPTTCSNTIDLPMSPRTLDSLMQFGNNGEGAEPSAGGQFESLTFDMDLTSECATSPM

CN(CC(=O)N(Cc1ccc(C2CCCCC2)cc1)c1ccc(C(=O)O)c(O)c1)S(=O)(=O)c1c(F)c(F)c(F)c(F)c1F [BP-1-102]
cellular activities of parent lead compounds [1]: 10 to 20 µM

O=C(O)c1ccc(N(Cc2ccc(C3CCCCC3)cc2)C(=O)[C@H]2CCN2S(=O)(=O)c2c(F)c(F)c(F)c(F)c2F)cc1O [Compound 5a, (R)-4-(N-(4-cyclohexylbenzyl)-1-((perfluorophenyl)sulfonyl)azetidine-2-carboxamido)-2-hydroxybenzoic acid]
activity against breast cancer cells [2]: no activity

O=C(O)c1ccc(N(Cc2ccc(C3CCCCC3)cc2)C(=O)C2CN(S(=O)(=O)c3c(F)c(F)c(F)c(F)c3F)C2)cc1O [Compound 5c]
EMSA IC50 ([3]; STAT3:DNA complexes, hSIE probe, 30 min preincubation at room temperature): loss of activity

O=C(O)c1ccc(N(Cc2ccc(C3CCCC3)cc2)C(=O)[C@H]2CCN2S(=O)(=O)c2c(F)c(F)c(F)c(F)c2F)cc1O [Compound 5e]
effect on DNA-binding activity of STAT1:STAT1 homodimers [4]: minimal effect | effect on DNA-binding activity of STAT5:STAT5 homodimers [5]: minimal effect

O=C(O)c1ccc(N(Cc2ccc(C3CCOCC3)cc2)C(=O)[C@H]2CCN2S(=O)(=O)c2c(F)c(F)c(F)c(F)c2F)cc1O [Compound 5g]
effect on DNA-binding activity of STAT1:STAT1 homodimers [4]: minimal effect | effect on DNA-binding activity of STAT5:STAT5 homodimers [5]: minimal effect

O=C(O)c1cc(F)c(N(Cc2ccc(C3CCCCC3)cc2)C(=O)[C@H]2CCN2S(=O)(=O)c2c(F)c(F)c(F)c(F)c2F)cc1O [Compound 5i]
effect on DNA-binding activity of STAT1:STAT1 homodimers [4]: minimal effect | effect on DNA-binding activity of STAT5:STAT5 homodimers [5]: minimal effect

O=C(O)c1ccc(N(Cc2ccc(C3CCCCC3)nc2)C(=O)[C@H]2CCN2S(=O)(=O)c2c(F)c(F)c(F)c(F)c2F)cc1O [Compound 5m]
effect on DNA-binding activity of STAT1:STAT1 homodimers [4]: minimal effect | effect on DNA-binding activity of STAT5:STAT5 homodimers [5]: minimal effect

O=C(O)c1ccc(N(Cc2ccc(C3CCOCC3)nc2)C(=O)[C@H]2CCN2S(=O)(=O)c2c(F)c(F)c(F)c(F)c2F)cc1O [Compound 5n]
effect on DNA-binding activity of STAT1:STAT1 homodimers [4]: minimal effect | effect on DNA-binding activity of STAT5:STAT5 homodimers [5]: minimal effect

O=C([C@H]1CCN1S(=O)(=O)c1c(F)c(F)c(F)c(F)c1F)N(Cc1ccc(C2CCCCC2)cc1)c1ccc(-c2nnn[nH]2)cc1 [Compound 6e]
EC50 [6]: > 10 µM | activity against breast cancer cells [2]: weak cellular activity

COC(=O)c1ccc(N(Cc2ccc(C3CCCCC3)cc2)C(=O)[C@H]2CCN2S(=O)(=O)c2c(F)c(F)c(F)c(F)c2F)cc1O [Compound 7a]
EC50 [7]: 4.3 µM | effect on DNA-binding activity of STAT1:STAT1 homodimers [4]: minimal effect | EC50 [8]: 2.5 µM | effect on DNA-binding activity of STAT5:STAT5 homodimers [5]: minimal effect

COC(=O)c1ccc(N(Cc2ccc(C3CCCCC3)cc2)C(=O)[C@H]2CCN2S(=O)(=O)c2c(F)c(F)c(F)c(F)c2F)c(F)c1 [Compound 7b]
EC50 [7]: 6 µM | effect on DNA-binding activity of STAT1:STAT1 homodimers [4]: minimal effect | effect on DNA-binding activity of STAT5:STAT5 homodimers [5]: minimal effect

COC(=O)c1ccc(N(Cc2ccc(C3CCCCC3)nc2)C(=O)[C@H]2CCN2S(=O)(=O)c2c(F)c(F)c(F)c(F)c2F)cc1O [Compound 7c]
EC50 [7]: 3.6 µM

COC(=O)c1ccc(N(Cc2cnc(C3CCCCC3)cn2)C(=O)[C@H]2CCN2S(=O)(=O)c2c(F)c(F)c(F)c(F)c2F)c(F)c1 [Compound 7e]
inhibition of colony formation ([9]; 0.5 μM): minimal to moderate inhibition of colony formation | inhibition of colony formation ([9]; 1 μM): near-complete inhibition | viability, anchorage-dependent and independent growth, and colony formation [2]: strongly inhibited

COC(=O)c1ccc(N(Cc2cnc(C3CCCCC3)cn2)C(=O)[C@H]2CCN2S(=O)(=O)c2c(F)c(F)c(F)c(F)c2F)cc1O [Compound 7f]
inhibition of colony formation ([9]; 0.5 μM): minimal to moderate inhibition of colony formation | inhibition of colony formation ([9]; 1 μM): significant inhibition | viability, anchorage-dependent and independent growth, and colony formation [2]: strongly inhibited

O=C(NO)c1ccc(N(Cc2ccc(C3CCCCC3)cc2)C(=O)[C@H]2CCN2S(=O)(=O)c2c(F)c(F)c(F)c(F)c2F)cc1O [Compound 8d]
effect on DNA-binding activity of STAT1:STAT1 homodimers [4]: minimal effect | effect on DNA-binding activity of STAT5:STAT5 homodimers [5]: minimal effect

O=C(NO)c1ccc(N(Cc2ccc(C3CCCCC3)cc2)C(=O)[C@H]2CCN2S(=O)(=O)c2c(F)c(F)c(F)c(F)c2F)c(F)c1 [Compound 8f]
effect on DNA-binding activity of STAT1:STAT1 homodimers [4]: minimal effect | effect on DNA-binding activity of STAT5:STAT5 homodimers [5]: minimal effect

O=C(NO)c1ccc(N(Cc2ccc(C3CCCCC3)cn2)C(=O)[C@H]2CCN2S(=O)(=O)c2c(F)c(F)c(F)c(F)c2F)c(F)c1 [Compound 8l]
activity against breast cancer cells [2]: weakly active

CNC(=O)c1ccc(N(Cc2ccc(C3CCCCC3)cn2)C(=O)[C@H]2CCN2S(=O)(=O)c2c(F)c(F)c(F)c(F)c2F)cc1O [Compound 8q]
cell growth MCF-7, trypan blue exclusion [10]: no effect | pY705STAT3 in breast cancer cells [11]: inhibited pY705STAT3 in dose- and time-dependent manner | cell growth MDA-MB-231, trypan blue exclusion [12]: good activity | inhibition of colony formation ([9]; 1 μM): does not show any inhibitory effect | earliest time of inhibition of STAT3 DNA-binding activity in cells [13]: 6 h | constitutive STAT3 DNA-binding activity in cells [13]: inhibited to variable degrees | effect on DNA-binding activity of STAT5:STAT5 homodimers [5]: minimal effect

O=C1NC(=O)c2cc(N(Cc3ccc(C4CCCCC4)cn3)C(=O)[C@H]3CCN3S(=O)(=O)c3c(F)c(F)c(F)c(F)c3F)ccc21 [Compound 9k]
cell growth MCF-7, trypan blue exclusion [10]: no effect | pY705STAT3 in breast cancer cells [11]: inhibited pY705STAT3 in dose- and time-dependent manner; also recorded: bounced back by 24 h | cell growth MDA-MB-231, trypan blue exclusion [12]: strongly inhibited cell growth | inhibition of colony formation ([9]; 0.5 μM): minimal to moderate inhibition of colony formation | inhibition of colony formation ([9]; 1 μM): significant inhibition | earliest time of inhibition of STAT3 DNA-binding activity in cells [13]: 0.083 h | constitutive STAT3 DNA-binding activity in cells [13]: inhibited to variable degrees | effect on DNA-binding activity of STAT5:STAT5 homodimers [5]: minimal effect | viability, anchorage-dependent and independent growth, and colony formation [2]: strongly inhibited

COc1ccc(S(=O)(=O)Nc2cc(-c3c(O)ccc4ccccc34)c(O)c3ccccc23)cc1 [Compound C188-9]
direct effect on STAT3 activity in the DNA-binding assay/EMSA [3]: minimal direct effect | stronger activity against MCF-7 than MDA-MB-231 [14]: 2 fold

CN(CC(=O)N(Cc1ccc(C2CCCCC2)cc1)c1ccc(C(=O)O)cc1)S(=O)(=O)c1c(F)c(F)c(F)c(F)c1F [SH4-54]
cellular activities of parent lead compounds [1]: 4.5 µM

CN(CC(=O)N(Cc1ccc(C2CCCCC2)cc1)c1ccc(C(=O)NO)cc1)S(=O)(=O)c1c(F)c(F)c(F)c(F)c1F [SH5-07]
cellular activities of parent lead compounds [1]: 3.8 µM

CC(=O)c1cc2c(o1)C(=O)c1ccccc1C2=O [napabucasin, reference compound]
direct effect on STAT3 activity in the DNA-binding assay/EMSA [3]: minimal direct effect | pY705STAT3 in breast cancer cells [11]: weak to moderate effects | constitutive STAT3 DNA-binding activity in cells [13]: weak to moderate effects
